Values belong to the compound of their own block, whether it stands above or below them. Calls of active or inactive are those of the source. No cut-off for these calls is given here.
What was measured:
[1] = molecular target: Vascular endothelial growth factor receptor 2 (Danio rerio) (UniProt Q5GIT4); experiment: Inhibition of VEGFR2-mediated regenerative angiogenesis in adult zebrafish tail fin vessel at 500 to 1000 nM after 3 days by microscopy; type: tissue-based
[2] = molecular target: Vascular endothelial growth factor receptor 2 (Danio rerio) (UniProt Q5GIT4); experiment: Inhibition of VEGFR2-mediated regenerative angiogenesis in adult zebrafish tail fin vessel at 100 to 500 nM after 3 days by microscopy
Procedure, shortened: (§1)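 Adult fins cut at mid-fin level; fish kept in fish water with inhibitor (DMSO stock, final DMSO <0.1%) at 31-33 °C, up to six fish per liter, for 3 dpa. Tg(fli1:EGFP)y1 endothelial signal imaged by fluorescence microscopy, with perfusion shown by intracardiac angiography in the same fish.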

[3] = molecular target: Vascular endothelial growth factor receptor 2 (Danio rerio) (UniProt Q5GIT4); experiment: Inhibition of VEGFR2-mediated regenerative angiogenesis in adult zebrafish tail fin vessel at 500 to 1000 nM after 3 days by microscopy
[4] = molecular target: Vascular endothelial growth factor receptor 2 (Danio rerio) (UniProt Q5GIT4); experiment: Mild inhibition of VEGFR2-mediated regenerative angiogenesis in adult zebrafish tail fin vessel at 100 to 500 nM after 3 days by microscopy; procedure, shortened: as §1
Danio rerio [5] = organism: Danio rerio; experiment: Effect on semaphorin3aa mRNA expression in adult zebrafish tail fin at 500 nM treated for 3 days measured on day 5 following drug washout by real-time PCR analysis
[6] = molecular target: Vascular endothelial growth factor receptor 2 (Danio rerio) (UniProt Q5GIT4); experiment: Inhibition of VEGFR2-mediated regenerative angiogenesis in adult zebrafish tail fin assessed disruption of actin filament at 500 nM after 14 days by immunohistochemistry
[7] = molecular target: Vascular endothelial growth factor receptor 2 (Danio rerio) (UniProt Q5GIT4); experiment: Complete inhibition of VEGFR2-mediated regenerative angiogenesis in adult zebrafish tail fin vessel at 500 nM after 3 days by microscopy; procedure, shortened: as §1
[8] = molecular target: Vascular endothelial growth factor receptor 2 (Danio rerio) (UniProt Q5GIT4); experiment: Effect on VEGFR2-mediated VEGFA mRNA expression in adult zebrafish tail fin at 500 nM treated for 3 days measured on day 5 following drug washout by real-time PCR analysis
[9] = molecular target: Vascular endothelial growth factor receptor 2 (Danio rerio) (UniProt Q5GIT4); experiment: Inhibition of VEGFR2-mediated regenerative angiogenesis in clom39-positive heterozygous adult zebrafish tail fin vessel assessed as vascularization of newly generated tissues at 100 nM measured on day 3 post treatment by angiography; type: tissue-based; design: scale not given: the % may be the effect or the level left
Procedure, shortened: (§2)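 Fins of wild-type or mutant adults cut at mid-fin level, then kept 3 dpa in fish water or 100 nM PTK787 at 31-33 °C. Perfusion shown by intracardiac injection of fluorescent lectin or 70-kDa dextran (5 mg ml-1 in Danieau's, pH 7.6). Tissue regrowth and vessel regeneration measured for each fish and given as percentage of vascularization; ANOVA with Tukey tests.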

Danio rerio [10] = organism: Danio rerio; experiment: Decrease in VEGFR2 gene expression in adult zebrafish tail fin at 500 nM treated for 3 days measured on day 5 following drug washout by real-time PCR analysis
[11] = molecular target: Vascular endothelial growth factor receptor 2 (Danio rerio) (UniProt Q5GIT4); experiment: Inhibition of VEGFR2-mediated regenerative angiogenesis in adult zebrafish tail fin distal vessel at 500 nM treated for 3 days post 5 days of amputation period measured on day 8 by angiography
Procedure, shortened: (§3)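 Amputated adult Tg(fli1:EGFP)y1 fins recovered at 31-33 °C in fish water or 500 nM inhibitor (final DMSO <0.1%); in washout runs the drug was removed at 3 dpa. The same fish were imaged over several days.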

[12] = molecular target: Vascular endothelial growth factor receptor 2 (Danio rerio) (UniProt Q5GIT4); experiment: Inhibition of VEGFR2-mediated regenerative angiogenesis in adult zebrafish tail fin distal vessel at 500 nM treated for 3 days post 5 days of amputation period measured on day 5 by angiography; procedure, shortened: as §3
[13] = molecular target: Vascular endothelial growth factor receptor 2 (Danio rerio) (UniProt Q5GIT4); experiment: Inhibition of VEGFR2-mediated regenerative angiogenesis in adult zebrafish tail fin proximal vessel at 500 nM treated for 3 days post 5 days of amputation period measured on day 8 by angiography; procedure, shortened: as §3
[14] = molecular target: Vascular endothelial growth factor receptor 2 (Danio rerio) (UniProt Q5GIT4); experiment: Effect on VEGFR2-mediated bone tissue regeneration in adult zebrafish tail fin at 500 nM after 5 days by zns-5 staining-based immunohistochemistry
Procedure, shortened: (§4)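 Fins fixed overnight at 4 °C in Dent's fixative, dehydrated in a methanol series, re-fixed in 4% paraformaldehyde for 2-24 h, then permeabilized in acetone at -20 °C for 20 min and blocked 1 h at 37 °C. Primary antibody zn-12, zns-5 or B-4 (smooth muscle actin) at 1:50-1:200 overnight at 4 °C; Cy2/Cy3 secondary at 1:200.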

[15] = molecular target: Vascular endothelial growth factor receptor 2 (Danio rerio) (UniProt Q5GIT4); experiment: Inhibition of VEGFR2-mediated regenerative angiogenesis in adult zebrafish tail fin vessel harboring hypomorphic mutation in grlm145 gene assessed as vascularization of newly generated tissues at 100 nM measured on day 3 post treatment by angiography; type: tissue-based; design: scale not given: the % may be the effect or the level left; procedure, shortened: as §2
[16] = molecular target: Vascular endothelial growth factor receptor 2 (Danio rerio) (UniProt Q5GIT4); experiment: Inhibition of VEGFR2-mediated regenerative angiogenesis in PLCgamma1y10 gene-deficient adult zebrafish tail fin vessel assessed as vascularization of newly generated tissues at 100 nM measured on day 3 post treatment by angiography; type: tissue-based; design: scale not given: the % may be the effect or the level left; procedure, shortened: as §2
[17] = molecular target: Vascular endothelial growth factor receptor 2 (Danio rerio) (UniProt Q5GIT4); experiment: Inhibition of VEGFR2-mediated regenerative angiogenesis in adult zebrafish tail fin at 500 nM treated for 3 days measured after 4 days of drug washout by angiography; procedure, shortened: as §3
Danio rerio [18] = organism: Danio rerio; experiment: Decrease in VEGFR2 gene expression in adult zebrafish tail fin at 500 nM after 3 days by real-time PCR analysis
[19] = molecular target: Vascular endothelial growth factor receptor 2 (Danio rerio) (UniProt Q5GIT4); experiment: Inhibition of VEGFR2-mediated regenerative angiogenesis in adult zebrafish tail fin assessed as amount of tissue regeneration at 500 nM measured on day 14 post treatment by angiography; type: tissue-based; procedure, shortened: as §3
[20] = molecular target: Vascular endothelial growth factor receptor 2 (Danio rerio) (UniProt Q5GIT4); experiment: Partial inhibition of VEGFR2-mediated regenerative angiogenesis in adult zebrafish tail fin vessel at 100 nM after 3 days by microscopy; procedure, shortened: as §1
[21] = molecular target: Vascular endothelial growth factor receptor 2 (Danio rerio) (UniProt Q5GIT4); experiment: Inhibition of VEGFR2-mediated regenerative angiogenesis in wild type adult zebrafish tail fin vessel assessed as vascularization of newly generated tissues at 100 nM measured on day 3 post treatment by angiography; type: tissue-based; design: scale not given: the % may be the effect or the level left; procedure, shortened: as §2
[22] = molecular target: Vascular endothelial growth factor receptor 2 (Danio rerio) (UniProt Q5GIT4); experiment: Inhibition of VEGFR2-mediated regenerative angiogenesis in adult zebrafish tail fin assessed disruption of actin filament at 500 nM measured after 1 week or recovery post amputation by immunohistochemistry
[23] = molecular target: Vascular endothelial growth factor receptor 2 (Danio rerio) (UniProt Q5GIT4); experiment: Inhibition of VEGFR2-mediated msxb mRNA expression in adult zebrafish tail fin at 500 nM measured on day 2 post treatment by in-situ hybridization assay
Danio rerio [24] = organism: Danio rerio; experiment: Decrease in VEGFR2 gene expression in adult zebrafish tail fin at 500 nM treated for 3 days measured on day 4 following drug washout by real-time PCR analysis
[25] = molecular target: Vascular endothelial growth factor receptor 2 (Danio rerio) (UniProt Q5GIT4); experiment: Inhibition of VEGFR2-mediated regenerative angiogenesis in adult zebrafish tail fin assessed as reduction of plexus formation at 500 nM treated for 3 days measured after 4 days of drug washout by angiography; procedure, shortened: as §3
[26] = molecular target: Vascular endothelial growth factor receptor 2 (Danio rerio) (UniProt Q5GIT4); experiment: Inhibition of VEGFR2-mediated regenerative angiogenesis in adult zebrafish tail fin assessed as decrease in tissue regeneration at 500 nM after 5 days by angiography; type: tissue-based; procedure, shortened: as §3
[27] = molecular target: Vascular endothelial growth factor receptor 2 (Danio rerio) (UniProt Q5GIT4); experiment: Inhibition of VEGFR2-mediated VEGFA mRNA expression in adult zebrafish tail fin at 500 nM after 1.5 days by in-situ hybridization assay
[28] = molecular target: Vascular endothelial growth factor receptor 2 (Danio rerio) (UniProt Q5GIT4); experiment: Effect on VEGFR2-mediated axonal outgrowth in adult zebrafish tail fin at 500 nM after 5 days by zn-12 staining-based immunohistochemistry; procedure, shortened: as §4
[29] = molecular target: Vascular endothelial growth factor receptor 2 (Danio rerio) (UniProt Q5GIT4); experiment: Inhibition of VEGFR2-mediated shh mRNA expression in adult zebrafish tail fin at 500 nM measured on day 2 post treatment by in-situ hybridization assay
Danio rerio [30] = organism: Danio rerio; experiment: Decrease in VEGFR2 gene expression in adult zebrafish tail fin at 500 nM up to 2 days by in-situ hybridization assay
Danio rerio [31] = organism: Danio rerio; experiment: Effect on ephrinB2a mRNA expression in adult zebrafish tail fin at 500 nM treated for 3 days measured on day 5 following drug washout by real-time PCR analysis
[32] = molecular target: Vascular endothelial growth factor receptor 2 (Danio rerio) (UniProt Q5GIT4); experiment: Inhibition of VEGFR2-mediated regenerative angiogenesis in adult zebrafish tail fin proximal vessel at 500 nM treated for 3 days post 5 days of amputation period measured on day 5 by angiography; procedure, shortened: as §3
[33] = molecular target: Vascular endothelial growth factor receptor 2 (Danio rerio) (UniProt Q5GIT4); experiment: Inhibition of VEGFR2-mediated regenerative angiogenesis in adult zebrafish tail fin assessed as amount of tissue regeneration at 500 nM measured on day 7 post treatment by angiography; type: tissue-based; procedure, shortened: as §3
Danio rerio [34] = organism: Danio rerio; experiment: Decrease in FGFR1 mRNA expression in adult zebrafish tail fin at 500 nM measured on day 2 post treatment by in-situ hybridization assay

Chain of Vascular endothelial growth factor receptor 2 (Danio rerio) (Q5GIT4 whole entry, the tested form may be a part): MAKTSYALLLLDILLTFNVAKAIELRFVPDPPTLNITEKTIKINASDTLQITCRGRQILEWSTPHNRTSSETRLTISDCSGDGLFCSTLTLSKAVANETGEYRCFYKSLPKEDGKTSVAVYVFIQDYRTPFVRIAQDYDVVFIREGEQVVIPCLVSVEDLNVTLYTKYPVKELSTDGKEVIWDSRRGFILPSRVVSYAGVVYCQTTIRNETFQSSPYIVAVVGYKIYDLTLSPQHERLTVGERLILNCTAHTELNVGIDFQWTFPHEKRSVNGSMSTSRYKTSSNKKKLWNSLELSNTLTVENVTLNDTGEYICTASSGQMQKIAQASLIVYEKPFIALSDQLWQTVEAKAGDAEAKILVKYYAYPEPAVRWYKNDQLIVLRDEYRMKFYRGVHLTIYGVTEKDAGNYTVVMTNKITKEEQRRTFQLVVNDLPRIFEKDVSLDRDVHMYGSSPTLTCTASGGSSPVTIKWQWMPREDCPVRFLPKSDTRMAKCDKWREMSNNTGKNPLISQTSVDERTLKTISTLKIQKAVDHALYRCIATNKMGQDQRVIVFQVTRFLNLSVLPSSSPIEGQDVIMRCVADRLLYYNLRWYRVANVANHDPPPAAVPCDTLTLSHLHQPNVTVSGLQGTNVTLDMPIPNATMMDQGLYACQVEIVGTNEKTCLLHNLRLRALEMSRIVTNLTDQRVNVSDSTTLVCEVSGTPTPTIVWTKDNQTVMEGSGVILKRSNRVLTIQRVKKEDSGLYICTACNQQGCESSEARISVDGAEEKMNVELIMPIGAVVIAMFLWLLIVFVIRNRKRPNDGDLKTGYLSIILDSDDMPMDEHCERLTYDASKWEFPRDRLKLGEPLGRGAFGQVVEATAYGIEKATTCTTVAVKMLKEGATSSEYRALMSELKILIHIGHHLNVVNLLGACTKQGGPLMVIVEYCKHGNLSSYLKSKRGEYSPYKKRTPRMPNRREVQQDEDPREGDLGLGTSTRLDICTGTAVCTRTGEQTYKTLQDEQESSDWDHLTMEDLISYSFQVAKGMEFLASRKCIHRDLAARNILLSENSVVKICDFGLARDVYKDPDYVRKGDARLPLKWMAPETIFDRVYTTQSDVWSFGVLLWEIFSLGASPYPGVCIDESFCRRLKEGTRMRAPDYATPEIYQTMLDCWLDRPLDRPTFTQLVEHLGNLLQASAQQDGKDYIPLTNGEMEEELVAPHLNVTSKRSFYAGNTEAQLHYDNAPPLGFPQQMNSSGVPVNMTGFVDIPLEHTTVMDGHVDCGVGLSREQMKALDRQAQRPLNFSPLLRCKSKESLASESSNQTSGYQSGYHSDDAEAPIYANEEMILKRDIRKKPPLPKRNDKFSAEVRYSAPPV

inhibition [1]: inactive
SMILES: Cc1cc(C)c(/C=C2\C(=O)Nc3ccccc32)[nH]1

inhibition [2]: Active
SMILES: O=C(Nc1cccc(C(F)(F)F)c1)c1ccccc1NCc1ccncc1

inhibition [3]: Active
inhibition [4]: Active
SMILES: CCN(CC)CCNC(=O)c1c(C)[nH]c(/C=C2\C(=O)Nc3ccc(Cl)cc32)c1C

inhibition [6]: inactive
inhibition [7]: Active
Activity [8]: inactive
Activity [9]: 50%
inhibition [11]: Active
inhibition [12]: Active
inhibition [13]: inactive
Activity [14]: inactive
Activity [15]: 30%
Activity [16]: 30%
inhibition [17]: inactive
regenerated tissue length [19]: 800 µm
inhibition [20]: Active
Activity [21]: 50%
inhibition [22]: Active
inhibition [23]: inactive
inhibition [25]: Active
inhibition [3]: Active
inhibition [26]: Active
inhibition [27]: inactive
Activity [28]: inactive
inhibition [29]: inactive
inhibition [32]: inactive
regenerated tissue length [33]: 800 µm
SMILES: Clc1ccc(Nc2nnc(Cc3ccncc3)c3ccccc23)cc1
Activity (Danio rerio [5]): inactive
inhibition (Danio rerio [10]): inactive
inhibition (Danio rerio [18]): Active
inhibition (Danio rerio [24]): inactive
inhibition (Danio rerio [30]): Active
Activity (Danio rerio [31]): inactive
inhibition (Danio rerio [34]): inactive
